This is a sample that favours compounds with a hit; in the whole collection about 2% have one here.
HKDC1 inh: HKDC1 (human) hexokinase inhibition; 340,000 tested, 0.16% active; inhibition, % at 20 µM; recombinant HKDC1, G6PDH/diaphorase resazurin coupled fluorescence;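 active means inhibition above about 35% when tested at 20 µM, limit read from the data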;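 further: plate controls were DMSO wells with enzyme for no effect and DMSO wells lacking enzyme for full effect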
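Test system: Recombinant HKDC1 (HK5) hexokinase enzyme, produced in-house | Input: HKDC1 at 5 µg/mL | Buffer or medium: Tris pH 8.0 buffer with MgCl2, Tween-20, BSA, BME | Schedule: 90 min reaction incubation at room temperature, dark | Technique: Resazurin-to-resorufin fluorescence via G6PDH and diaphorase coupling, 525/613 nm | Controls: DMSO wells with and without enzyme mix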
beta cell repl: inducers of beta-cell replication in MIN6 cells; MIN6 cells proliferation, ATPlite luminescence, 48 h; cells starved in 0.2% serum; 100% = growth in 10% serum; proliferation, % at 10 µM; 330,000 tested, 0.29% active;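 active means compounds whose signal lies at least 3.5 SD above the mean of all wells on their plate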;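 further: 0% = DMSO-treated cells in low-serum medium and 100% = 10% serum control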
ATG4B inhibitor: inhibitors of human ATG4B cysteine protease | Q9Y4P1 | ATG4B cleavage of LC3-PLA2, NBD-HPC fluorescence, 1 h | inhibition, % at 8.33 µM | 340,000 tested, 0.51% active | AID 504462; in the data active means inhibition above about 40%
Target sequence (Q9Y4P1 whole entry, looked up): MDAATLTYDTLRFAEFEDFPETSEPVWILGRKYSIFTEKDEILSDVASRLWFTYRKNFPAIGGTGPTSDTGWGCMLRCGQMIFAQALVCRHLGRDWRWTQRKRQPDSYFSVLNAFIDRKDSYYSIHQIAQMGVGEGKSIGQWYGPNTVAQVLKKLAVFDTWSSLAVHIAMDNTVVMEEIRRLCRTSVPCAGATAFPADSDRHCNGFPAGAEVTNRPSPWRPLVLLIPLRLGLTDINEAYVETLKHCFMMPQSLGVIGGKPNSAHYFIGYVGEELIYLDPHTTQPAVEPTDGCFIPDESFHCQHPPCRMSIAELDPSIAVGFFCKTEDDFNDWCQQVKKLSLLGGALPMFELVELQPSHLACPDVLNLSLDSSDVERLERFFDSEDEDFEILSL
PvdQ acylase: P. aeruginosa PvdQ acylase inhibition; inhibition, % at 10 µM; purified PvdQ acylase, fluorescence plate reader; 340,000 tested, 0.063% active; in the data active means inhibition above about 30%, passing the limit was not always enough;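 further: 0% = vehicle neutral wells and 100% = reference inhibitor wells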
IMP-1 inh: inhibitors of Pseudomonas aeruginosa IMP-1 metallo-beta-lactamase | AID 1556 | inhibition, % at 5.6 µM | 290,000 tested, 0.45% active | purified IMP-1, nitrocefin hydrolysis, epi-absorbance fluorescence;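 active means inhibition above the mean plus 3 SD of all compounds in the same screening run, cut at about 4.5% in these data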;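 further: 0% = IMP-1 with DMSO and 100% = DMSO wells lacking enzyme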
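system = purified recombinant IMP-1 beta-lactamase | amount = 0.2 nM IMP-1, as dispensed | medium = HEPES buffer pH 7.1 with ZnSO4 and Brij 35 | times = 25 °C, 15 min preincubation, 25 min reaction | detection = plate fluorescence quenching by hydrolysis product, ex 480/em 530 nm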
VIM-2 inh: inhibitors of Pseudomonas aeruginosa VIM-2 metallo-beta-lactamase; purified VIM-2, nitrocefin hydrolysis, epi-absorbance fluorescence; inhibition, % at 5.6 µM; 290,000 tested, 0.89% active;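 active means inhibition above the mean of all tested compounds plus 3 SD, cutoff set per screening run, cut at about 7.5% in these data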;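 further: red hydrolysis product quenches plate fluorescence so inhibitors raise well fluorescence; 0% = enzyme with DMSO and 100% = DMSO without enzyme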
HKDC1 act conf2: HKDC1 (human) activation, single-dose confirmed; shares compounds with HKDC1 inh; recombinant HKDC1, G6PDH/diaphorase resazurin fluorescence; stronger effect = lower value; inhibition, % at 20 µM; 740 tested, 14% active; AID 504708;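 active means inhibition at or below a set negative limit, negative inhibition meaning the enzyme was activated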
Active calls of the source: *; i = inactive; . = not tested or not shown; ! = repeats disagree.

SMILES	HKDC1 inh	beta cell repl	ATG4B inhibitor	PvdQ acylase	IMP-1 inh	VIM-2 inh	HKDC1 act conf2
COc1ccc(OC(=O)N2C/C(=C/c3ccccc3)C(=O)/C(=C\c3ccccc3)C2)cc1	36*	.	-2	-7	.	.	2
COCCN(C(=O)COC(=O)c1cc2c(s1)CCC2)c1c(N)n(Cc2ccccc2)c(=O)[nH]c1=O	35*	-3	15	0	.	.	16
Cc1ccc(S(=O)(=O)N2CCCCCC2)cc1C(=O)Nc1cccnc1	-5	-2	-3	-9	-3	-1	.
O=C(O)CSc1cc(NS(=O)(=O)c2ccc(Br)cc2)c2ccccc2c1O	59*	.	8	-9	2	2	37
Cc1ccc(C(=O)c2coc3c2C(=O)C(=O)c2ccccc2-3)cc1	57*	-5	-7	-4	1	-2	29
CN1CC(=O)N(CC(=O)N2N=C(c3ccc(Cl)cc3)CC2c2ccco2)C1=O (stereo not drawn)	-2	0	0	-8	-4	0	.
CC(=O)n1cc(N(C(=O)CCl)c2ccccc2)c2ccccc21	35	-4	5	-11	-3	-1	9
COc1ccc(S(=O)(=O)/N=C2\C=C(Nc3ccc(O)cc3)C(=O)c3ccccc32)cc1	42*	-4	27	0	-6	-3	27
Cc1ccc(C)c(-n2c3nc(=O)[nH]c(=O)c-3cc3cc([N+](=O)[O-])ccc32)c1	47*	.	26	1	-2	-6	39
COc1ccc2c(c1)/C(=C\c1cccc(/C=C3/C(=O)Nc4ccc(OC)cc43)n1)C(=O)N2	37*	.	-4	-4	.	.	24
O=C(CN1CCCc2ccccc21)N/N=C/c1ccc(O)cc1O	-43	-2	2	15	-4	-3	-34
COc1ccc(Oc2cc(C)nc(Cl)n2)nn1	-78	-2	-3	-4	0	-1	-15
O=C1C=CC(=O)c2c(O)c(N3CCN(CCOCCO)CC3)c(Br)c(O)c21	46*	.	18	-15	.	.	11
COc1ccccc1/C=C\C(=O)NCC(=O)N/N=C/c1ccc(O)cc1O	-41	-1	-15	-4	-4	-1	-32
Oc1c(Br)cc(Br)cc1/C=N/c1nc2c(s1)CCCC2	37*	-6	10	-3	-1	-2	-2
CN(C)c1ccc(C=c2c3cc(O)ccc3n3c2cc(-c2ccccc2)[n+]3C)cc1	56*	.	32	5	.	.	30
COc1cccc(/C=C2\Oc3cc(OC(=O)N4CCOCC4)ccc3C2=O)c1	1	-3	-12	-3	-3	-3	.
Cc1ccc(C)c(-n2nnnc2Sc2nnnn2-c2ccccc2)c1	47*	-5	-8	-7	-3	-3	39
CC(=O)Nc1ccc(NC(=O)c2ccccc2CCc2ccccc2)cc1	-1	-3	-8	-18	-1	-3	.
CCCn1c(N)c(N(CCOC)C(=O)CSc2c(Cl)cccc2Cl)c(=O)[nH]c1=O	-4	-1	-12	2	.	.	.
CC(C)NS(=O)(=O)c1ccc(NC(=O)C(C)OC(=O)C2CCC2)cc1 (stereo not drawn)	0	-1	0	-24	.	.	.
CCOC(=O)Cn1cnc(-c2ccc([N+](=O)[O-])cc2)c1	-4	0	-3	8	-3	-3	.
CCOc1ccc(CCNC(=O)c2ccc3c(=O)[nH]c4c(C(=O)NC(C)C)sc(=S)n4c3c2)cc1	41*	-5	-1	9	-4	-4	26
Cc1oc2c(c1C(=O)c1ccc(Cl)cc1)C(=O)C(=O)c1ccccc1-2	55*	.	4	4	-1	0	46
CC(C)C(=O)COc1c2occc2cc2ccc(=O)oc12	-1	-3	-7	-10	.	.	.
SMILES	HKDC1 inh	beta cell repl	ATG4B inhibitor	PvdQ acylase	IMP-1 inh	VIM-2 inh	HKDC1 act conf2
Cc1nc([N+](=O)[O-])c(Br)n1Cc1ccc(Cl)c(Cl)c1	35	.	-4	-13	-2	-1	54
CCCc1c(C)[nH]c2ccc(C(=O)O)cc2c1=S	14	.	20	-8	-1	1	.
COc1cc(CN2CCCC(C(=O)c3ccc4c5c(cccc35)CC4)C2)cc(OC)c1O (stereo not drawn)	34	-7	2	8	-3	-4	26
N#Cc1c([N+](=O)[O-])cc([N+](=O)[O-])cc1S(=O)(=O)Cc1ccccc1	34	-8	-6	13	.	.	20
CCOC(=O)Nc1oc2ccccc2c(=O)c1C	-2	0	-3	-7	-2	0	.
CCN(C(=O)C1CSC2(C)CCC(=O)N12)c1nc2c(C)cccc2s1 (stereo not drawn)	-6	-4	-4	0	.	.	.
COP(=O)(OC)c1ccc(NCc2cc(O)ccc2O)cc1	43*	.	4	-24	.	.	53
CC(C)(C)OC(=O)N1CCC(NC(=O)c2nc[nH]c2C(=O)NCC(=O)OCc2ccccc2)CC1	-1	-5	2	-3	-1	-1	.
CC(C)[C@H](NC(=O)CCCn1nnc2ccccc2c1=O)C(=O)O	-11	3	-8	-9	-3	1	.
COc1ccccc1N(CC(O)CN1CCCC1)S(=O)(=O)c1ccccc1 (stereo not drawn)	-7	0	-3	-9	-8	-3	.
O=C1C(Cl)=C(NCc2cccnc2)C(=O)c2ccccc21	-45	-7	-4	-13	-2	6	-45*
O=c1cc(O)c2sc(Nc3ccc(F)c(Cl)c3)nc2[nH]1	46*	-5	11	-6	-2	-2	-20
O=C(O)c1cccc(-n2cccc2/C=C2/NC(=O)N(c3ccc(Cl)cc3)C2=O)c1	61*	.	28	-3	-2	1	37
COc1ccc(Nc2nc(NCCCN3CCOCC3)nc(N)c2[N+](=O)[O-])cc1	0	0	-6	4	-2	1	.
O=C(O)c1ccc(N2C(=O)/C(=C/c3ccc(-c4ccc([N+](=O)[O-])cc4)o3)C=C2c2ccccc2)cc1	43*	-6	8	-1	-1	-2	1
O=C(CNC(=O)c1ccccc1)NCc1ccc(Cl)cc1	9	-3	-2	-6	-2	-2	.
Cc1nc2c(O)c3c(c(O)c2nc1C)C1C=CC3CC1	82*	.	-2	-9	.	.	90
O=C(CNC(=O)/C=C/c1ccco1)N=Nc1c(O)[nH]c2ccccc12	51*	-3	5	1	3	-1	39
O=C(CSc1nncs1)Nc1nccs1	2	1	4	-2	.	.	.
O=C1C=CC(=O)c2c(O)c(N3CCN(CCO)CC3)c(Cl)c(O)c21	32	.	31	3	.	.	10
Cc1ccc(-c2nc(Nc3cccc(O)c3)c3ccccc3n2)cc1	1	-7	4	-15	-1	1	.
O=C(N/N=C/c1ccc[nH]1)c1sc2ccccc2c1Cl	-42	-5	-27	-11	-4	-2	-30
Cc1cc(C(C)C)n2c(nc3ccccc32)c1C#N	.	-1	.	.	0	1	.

Assay outcomes as filed in PubChem BioAssay.
